Tested on: U2OS
Assay: Multiplex assay against U2OS
Type: toxicity, cell-based
Settings: human
In short: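 Cells were classed with CellPathfinder machine-learning gating, first as Hoechst high-intensity objects or normal cells, then (normal cells) as healthy, pyknosed or fragmented nuclei, and finally (pyknosed cells) as mitotic or apoptotic. Staining of live cells at seeding used Hoechst33342, BioTracker Green Microtubule Cytoskeleton Dye, MitoTracker Red and Annexin V Alexa Fluor 680, with imaging on a CQ1 microscope at 37°C and 5% CO2 after compound addition. Tubulin, mitochondrial-mass and membrane-permeability phenotypes are per cents of healthy-nucleus cells.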

[1] = 12 h, 1 µM, compound concentration 1 uM, replicate 1
[2] = 12 h, 1 µM, compound concentration 1 uM, replicate 2
[3] = 12 h, 10 µM, compound concentration 10 uM, replicate 1
[4] = 12 h, 10 µM, compound concentration 10 uM, replicate 2
[5] = 24 h, 1 µM, compound concentration 1 uM, replicate 1
[6] = 24 h, 1 µM, compound concentration 1 uM, replicate 2
[7] = 24 h, 10 µM, compound concentration 10 uM, replicate 1
[8] = 24 h, 10 µM, compound concentration 10 uM, replicate 2
[9] = 48 h, 1 µM, compound concentration 1 uM, replicate 1
[10] = 48 h, 1 µM, compound concentration 1 uM, replicate 2
[11] = 48 h, 10 µM, compound concentration 10 uM, replicate 1
[12] = 48 h, 10 µM, compound concentration 10 uM, replicate 2

SMILES: COc1cc(C(=O)N(CCCc2ccccc2)Cc2ccc(CC(=O)O)cc2)cc(OC)c1C
- Population Apoptotic (%) [1]: 95%
- Population Fragmented Nuclei (%) [1]: 29%
- Population Healthy Nuclei (%) [1]: 60%
- Population Hoechst High Intensity Objects (%) [1]: 4%
- Population Membrane Permeable-Phenotype (%) [1]: 7%
- Population Mitochondria Different-Phenotype (%) [1]: 4%
- Population Mitotic Cells (%) [1]: 4%
- Population Normal (%) [1]: 95%
- Population Pyknosed Nuclei (%) [1]: 10%
- Population Tubulin-Different-Phenotype (%) [1]: 4%
- Total Cell Count [1]: 228
- Population Apoptotic (%) [2]: 70%
- Population Fragmented Nuclei (%) [2]: 23%
- Population Healthy Nuclei (%) [2]: 65%
- Population Membrane Permeable-Phenotype (%) [2]: 8%
- Population Mitochondria Different-Phenotype (%) [2]: 1%
- Population Mitotic Cells (%) [2]: 30%
- Population Pyknosed Nuclei (%) [2]: 11%
- Population Tubulin-Different-Phenotype (%) [2]: 1%
- Total Cell Count [2]: 93
- Population Apoptotic (%) [3]: 82%
- Population Fragmented Nuclei (%) [3]: 22%
- Population Healthy Nuclei (%) [3]: 71%
- Population Hoechst High Intensity Objects (%) [3]: 0%
- Population Membrane Permeable-Phenotype (%) [3]: 5%
- Population Mitochondria Different-Phenotype (%) [3]: 0%
- Population Mitotic Cells (%) [3]: 17%
- Population Normal (%) [3]: 99%
- Population Pyknosed Nuclei (%) [3]: 6%
- Population Tubulin-Different-Phenotype (%) [3]: 2%
- Total Cell Count [3]: 262
- Population Apoptotic (%) [4]: 100%
- Population Fragmented Nuclei (%) [4]: 15%
- Population Healthy Nuclei (%) [4]: 79%
- Population Hoechst High Intensity Objects (%) [4]: 1%
- Population Membrane Permeable-Phenotype (%) [4]: 2%
- Population Mitochondria Different-Phenotype (%) [4]: 3%
- Population Mitotic Cells (%) [4]: 0%
- Population Normal (%) [4]: 98%
- Population Pyknosed Nuclei (%) [4]: 4%
- Population Tubulin-Different-Phenotype (%) [4]: 4%
- Total Cell Count [4]: 171
- Population Apoptotic (%) [5]: 84%
- Population Fragmented Nuclei (%) [5]: 29%
- Population Healthy Nuclei (%) [5]: 61%
- Population Hoechst High Intensity Objects (%) [5]: 2%
- Population Membrane Permeable-Phenotype (%) [5]: 7%
- Population Mitochondria Different-Phenotype (%) [5]: 6%
- Population Mitotic Cells (%) [5]: 15%
- Population Normal (%) [5]: 97%
- Population Pyknosed Nuclei (%) [5]: 9%
- Population Tubulin-Different-Phenotype (%) [5]: 4%
- Total Cell Count [5]: 288
- Population Apoptotic (%) [6]: 73%
- Population Fragmented Nuclei (%) [6]: 22%
- Population Healthy Nuclei (%) [6]: 64%
- Population Hoechst High Intensity Objects (%) [6]: 4%
- Population Membrane Permeable-Phenotype (%) [6]: 2%
- Population Mitochondria Different-Phenotype (%) [6]: 2%
- Population Mitotic Cells (%) [6]: 26%
- Population Normal (%) [6]: 95%
- Population Pyknosed Nuclei (%) [6]: 13%
- Population Tubulin-Different-Phenotype (%) [6]: 0%
- Total Cell Count [6]: 120
- Population Apoptotic (%) [7]: 94%
- Population Fragmented Nuclei (%) [7]: 18%
- Population Healthy Nuclei (%) [7]: 76%
- Population Hoechst High Intensity Objects (%) [7]: 0%
- Population Membrane Permeable-Phenotype (%) [7]: 7%
- Population Mitochondria Different-Phenotype (%) [7]: 2%
- Population Mitotic Cells (%) [7]: 5%
- Population Normal (%) [7]: 99%
- Population Pyknosed Nuclei (%) [7]: 5%
- Population Tubulin-Different-Phenotype (%) [7]: 3%
- Total Cell Count [7]: 318
- Population Apoptotic (%) [8]: 84%
- Population Fragmented Nuclei (%) [8]: 12%
- Population Healthy Nuclei (%) [8]: 80%
- Population Hoechst High Intensity Objects (%) [8]: 2%
- Population Mitochondria Different-Phenotype (%) [8]: 5%
- Population Mitotic Cells (%) [8]: 15%
- Population Normal (%) [8]: 97%
- Population Pyknosed Nuclei (%) [8]: 6%
- Population Tubulin-Different-Phenotype (%) [8]: 5%
- Total Cell Count [8]: 192
- Population Apoptotic (%) [9]: 86%
- Population Fragmented Nuclei (%) [9]: 23%
- Population Healthy Nuclei (%) [9]: 69%
- Population Hoechst High Intensity Objects (%) [9]: 3%
- Population Membrane Permeable-Phenotype (%) [9]: 5%
- Population Mitochondria Different-Phenotype (%) [9]: 2%
- Population Mitotic Cells (%) [9]: 13%
- Population Normal (%) [9]: 96%
- Population Pyknosed Nuclei (%) [9]: 7%
- Population Tubulin-Different-Phenotype (%) [9]: 4%
- Total Cell Count [9]: 408
- Population Apoptotic (%) [10]: 78%
- Population Fragmented Nuclei (%) [10]: 22%
- Population Healthy Nuclei (%) [10]: 64%
- Population Hoechst High Intensity Objects (%) [10]: 6%
- Population Membrane Permeable-Phenotype (%) [10]: 7%
- Population Mitochondria Different-Phenotype (%) [10]: 5%
- Population Mitotic Cells (%) [10]: 21%
- Population Normal (%) [10]: 93%
- Population Pyknosed Nuclei (%) [10]: 12%
- Population Tubulin-Different-Phenotype (%) [10]: 6%
- Total Cell Count [10]: 159
- Population Apoptotic (%) [11]: 93%
- Population Fragmented Nuclei (%) [11]: 18%
- Population Healthy Nuclei (%) [11]: 75%
- Population Hoechst High Intensity Objects (%) [11]: 1%
- Population Membrane Permeable-Phenotype (%) [11]: 4%
- Population Mitochondria Different-Phenotype (%) [11]: 2%
- Population Mitotic Cells (%) [11]: 6%
- Population Normal (%) [11]: 98%
- Population Pyknosed Nuclei (%) [11]: 6%
- Population Tubulin-Different-Phenotype (%) [11]: 2%
- Total Cell Count [11]: 504
- Population Apoptotic (%) [12]: 94%
- Population Fragmented Nuclei (%) [12]: 15%
- Population Healthy Nuclei (%) [12]: 71%
- Population Hoechst High Intensity Objects (%) [12]: 3%
- Population Membrane Permeable-Phenotype (%) [12]: 8%
- Population Mitochondria Different-Phenotype (%) [12]: 1%
- Population Mitotic Cells (%) [12]: 5%
- Population Normal (%) [12]: 96%
- Population Pyknosed Nuclei (%) [12]: 13%
- Population Tubulin-Different-Phenotype (%) [12]: 4%
- Total Cell Count [12]: 280

From ChEMBL document CHEMBL5058577, “EUbOPEN Chemogenomics Library 2 (Multiplex)” (2022)
